From PMC5625166 (Pharmacology Research & Perspectives, 2017)
Where two headings read alike, the source gives them in different places.

Key:
CYP2E1 [1] = biological target: CYP2E1 (Homo sapiens, UniProt P05181); assay: CYP2E1 inhibition assay; type: biochemical; conditions: for inhibition at 1 h: CYP2E1 baculosomes, pH 7.4, probe para-nitrophenol (p-NP); for inhibition at saturating substrate concentration: in words; for Inhibition type: p-NP 5-100 μmol/L, inhibitor 5-200 μmol/L, goodness-of-fit
CYP2E1 (Homo sapiens, UniProt P05181), sequence (P05181 whole entry): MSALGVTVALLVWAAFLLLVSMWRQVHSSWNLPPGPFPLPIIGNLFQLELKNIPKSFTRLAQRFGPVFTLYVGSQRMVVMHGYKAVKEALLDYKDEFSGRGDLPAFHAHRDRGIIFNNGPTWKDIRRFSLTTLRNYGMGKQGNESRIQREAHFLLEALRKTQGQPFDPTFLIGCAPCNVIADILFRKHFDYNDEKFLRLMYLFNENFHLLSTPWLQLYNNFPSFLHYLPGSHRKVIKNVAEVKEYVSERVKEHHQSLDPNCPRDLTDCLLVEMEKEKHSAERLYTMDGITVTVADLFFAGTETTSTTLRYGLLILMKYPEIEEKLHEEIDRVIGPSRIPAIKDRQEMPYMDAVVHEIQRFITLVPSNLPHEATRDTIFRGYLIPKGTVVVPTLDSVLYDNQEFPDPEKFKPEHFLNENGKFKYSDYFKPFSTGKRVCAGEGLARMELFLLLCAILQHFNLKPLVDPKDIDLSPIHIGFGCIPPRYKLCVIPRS
How it was run: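 p-NP hydroxylation by CYP2E1 baculosomes (2 pmol/μL) in 50 mmol/L potassium phosphate, pH 7.4. p-NP at 5–100 μmol/L (five levels) and inhibitor at 5–200 μmol/L (six levels). Pre-incubated 5 min at 37°C, then NADPH added (26 mmol/L) and run 1 h at 37°C. Stopped with TCA, neutralized with NaOH, absorbance read at 535 nm. Activity normalized to vehicle. IC50, Km/Vmax and Ki/inhibition type fitted by nonlinear regression; four replicates.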

CYP2E1 [2] = conditions: acetone-induced rat microsome; ref Brady et al. 1991; cited from earlier work
[3] = Preliminary toxicity / cell death of DAS analogs; type: cell-based; conditions: 200 μmol/L, 6 days of treatment, unpublished
[4] = K i, noncompetitive inhibition, mean ± SE, four replicates
[5] = K i, uncompetitive inhibition, mean ± SE, four replicates
[6] = 100 μmol/L p-NP, mean ± SE, four replicates
[7] = competitive inhibition, mean ± SE, four replicates

## C=CCCCCN [5‐hexen‐1‐amine (5, 1 HA), 5‐hexen‐1‐amine]
CYP2E1 [1]
  IC50: 74.7 ± 1.2 µM
  inhibition at 1 h: 75%
CYP2E1 [1]; [4]
  Ki: ~10.5 µM
CYP2E1 [1]; [5]
  Ki: ~7.3 µM

## C=CCOCCN [2‐(prop‐2‐en‐1‐yloxy) ethan‐1‐amine]
CYP2E1 [1]
  IC50: 43.7 ± 1.4 µM
  inhibition at 1 h: 71%
CYP2E1 [1]; [4]
  Ki: 34.1 ± 3.3 µM
CYP2E1 [1]; [5]
  Ki: 19.3 ± 2.3 µM

## C=CCSC [Allyl methyl sulfide (AMS), allyl methyl sulfide]
CYP2E1 [1]
  Maximal inhibition (%): 100%
  inhibition at saturating substrate concentration: complete inhibition
  Inhibition type: Competitive
CYP2E1 [1]; [6]
  IC50: 11.4 ± 1.1 µM
CYP2E1 [1]; 100 μmol/L p-NP, mean ± SE, four replicates, listed as AMS
  IC50: 11.4 ± 1.1 µM
CYP2E1 [1]; [7]
  Ki: 4.4 ± 0.9 µM

## C=CCOCC(N)=O [2‐prop‐2‐enoxyacetamide (PEXA), 2‐prop‐2‐enoxyacetamide]
CYP2E1 [1]
  IC50: 91.4 ± 1.6 µM
  inhibition at 1 h: 20%
CYP2E1 [1]; [4]
  Ki: 363 ± 64 µM
CYP2E1 [1]; [5]
  Ki: 246 ± 47 µM

## C=CCSCC=C [Diallyl sulfide (DAS), Diallyl sulfide, reference compound]
CYP2E1 [2]
  Inhibition type: competitive inhibition
CYP2E1 [1]
  IC50: 17.3 ± 1.1 µM
  inhibition at 1 h: 97%
  Inhibition type: Competitive
CYP2E1 [1]; K i, competitive inhibition, mean ± SE, four replicates
  Ki: 6.3 ± 1 µM
CYP2E1 [1]; listed as DAS
  Inhibition type: competitive inhibition kinetics

## c1ccsc1 [Thiophene (TP), thiophene]
[3]
  toxicity: did not show any significant toxicities
CYP2E1 [1]
  Maximal inhibition (%): 98%
  inhibition at saturating substrate concentration: complete inhibition
  Inhibition type: Competitive
CYP2E1 [1]; [6]
  IC50: 19.4 ± 1.1 µM
CYP2E1 [1]; [7]
  Ki: 7.7 ± 1.2 µM
